According to PubChem BioAssay AID652202 (Vanderbilt Specialized Chemistry Center, 2013):
Calls of active or inactive are those of the source. The rule behind the calls is not given here.

Target: Metabotropic glutamate receptor 3 (Rattus norvegicus) (UniProt P31422)
Test: glutamate potency shift at rat mGlu3 – cell-based, TRex293, Galpha15, Fluo4 calcium, selectivity assay for mGlu5 silent allosteric modulator project (AID 652202)
Conditions: TRex293 rmGlu3+Galpha15, Fluo4 calcium mobilization
How it was run: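 Material: TRex293 cells with rat mGlu3 and Galpha15; reagent: glutamate, 10 nM–1 mM; dosing: compound at 10 µM, 1% DMSO; incubation: Fluo4-AM loading 60 min at 37 °C, glutamate added at 80 s; detection: calcium mobilization via Fluo4-AM fluorescence, dye at 1 µM; read-out basis: modulation of glutamate concentration-response by compound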

Metabotropic glutamate receptor 3 (Rattus norvegicus), sequence (P31422 whole entry, looked up): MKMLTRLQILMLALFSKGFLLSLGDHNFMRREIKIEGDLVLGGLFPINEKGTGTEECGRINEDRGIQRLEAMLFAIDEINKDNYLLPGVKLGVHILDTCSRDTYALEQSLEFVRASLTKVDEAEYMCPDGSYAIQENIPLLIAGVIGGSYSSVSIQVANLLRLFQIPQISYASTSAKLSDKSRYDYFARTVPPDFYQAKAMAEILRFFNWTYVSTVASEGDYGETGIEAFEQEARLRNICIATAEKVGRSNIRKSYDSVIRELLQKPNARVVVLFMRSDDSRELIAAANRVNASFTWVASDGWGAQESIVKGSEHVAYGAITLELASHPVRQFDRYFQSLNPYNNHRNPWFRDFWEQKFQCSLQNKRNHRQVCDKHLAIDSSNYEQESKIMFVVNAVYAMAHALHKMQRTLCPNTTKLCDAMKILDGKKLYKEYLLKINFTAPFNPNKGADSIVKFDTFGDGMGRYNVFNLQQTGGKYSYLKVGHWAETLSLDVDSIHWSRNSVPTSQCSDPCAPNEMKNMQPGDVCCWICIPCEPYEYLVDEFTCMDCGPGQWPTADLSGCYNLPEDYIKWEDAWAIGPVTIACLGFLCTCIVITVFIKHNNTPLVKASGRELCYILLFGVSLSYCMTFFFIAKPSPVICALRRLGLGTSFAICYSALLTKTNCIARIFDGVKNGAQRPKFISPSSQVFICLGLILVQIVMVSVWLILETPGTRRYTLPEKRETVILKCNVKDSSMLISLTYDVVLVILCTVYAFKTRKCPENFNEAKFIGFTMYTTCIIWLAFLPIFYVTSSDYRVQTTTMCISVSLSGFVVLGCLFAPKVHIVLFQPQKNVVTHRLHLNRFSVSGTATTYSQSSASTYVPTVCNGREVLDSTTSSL

Compound: O=C(c1ccc(C#Cc2cccc(F)c2)cn1)N1CC2CC2C1 (stereo unspecified)
- glutamate EC50 in presence of 10 uM compound: inactive
